Where two headings read alike, the source gives them in different places.
Tested on: participants with advanced or metastatic solid tumors
Type: in vivo, human
How it was run: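 Open-label, first-in-human 3 + 3 escalation in adults with recurrent, locally advanced or metastatic solid tumors lacking standard therapy. Test compound was given orally once daily from 25 up to 700 mg/day (modified Fibonacci steps) in 28-day cycles for 6 to 8 cycles, with no intrapatient escalation. The safety population was everyone dosed at least once. AEs were coded by MedDRA and graded by NCI CTCAE v4.03. DLT was assessed in cycle 1, and MTD was the highest dose with DLT in under one-third of a cohort.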

Compound: CNC(=O)c1ccccc1Nc1nc(Nc2ccc3c(c2OC)CCC[C@H](N2CCN(CCO)CC2)C3)ncc1Cl [ESK-440]
- AE: Cough (25 mg/day (n = 3)): 1 (33) Number (%) of participants
- AE: Decreased appetite (25 mg/day (n = 3)): 0 Number (%) of participants
- AE: Diarrhea (25 mg/day (n = 3)): 1 (33) Number (%) of participants
- AE: Edema peripheral (25 mg/day (n = 3)): 0 Number (%) of participants
- AE: Fatigue (25 mg/day (n = 3)): 0 Number (%) of participants
- AE: Nausea (25 mg/day (n = 3)): 1 (33) Number (%) of participants
- AE: Pyrexia (25 mg/day (n = 3)): 0 Number (%) of participants
- AE: Vomiting (25 mg/day (n = 3)): 0 Number (%) of participants
- Any AE (25 mg/day (n = 3)): 3 (100) Number (%) of participants
- Deaths (25 mg/day (n = 3)): 1 (33) Number (%) of participants
- Grade 3-5 AE (25 mg/day (n = 3)): 3 (100) Number (%) of participants
- Other serious AEs (25 mg/day (n = 3)): 2 (67) Number (%) of participants
- Treatment-related AE (25 mg/day (n = 3)): 1 (33) Number (%) of participants
- Withdrawn from treatment due to AE (25 mg/day (n = 3)): 1 (33) Number (%) of participants
- AE: Cough (50 mg/day (n = 3)): 0 Number (%) of participants
- AE: Decreased appetite (50 mg/day (n = 3)): 0 Number (%) of participants
- AE: Diarrhea (50 mg/day (n = 3)): 0 Number (%) of participants
- AE: Edema peripheral (50 mg/day (n = 3)): 0 Number (%) of participants
- AE: Fatigue (50 mg/day (n = 3)): 1 (33) Number (%) of participants
- AE: Nausea (50 mg/day (n = 3)): 1 (33) Number (%) of participants
- AE: Pyrexia (50 mg/day (n = 3)): 1 (33) Number (%) of participants
- AE: Vomiting (50 mg/day (n = 3)): 0 Number (%) of participants
- Any AE (50 mg/day (n = 3)): 2 (67) Number (%) of participants
- Deaths (50 mg/day (n = 3)): 0 Number (%) of participants
- Grade 3-5 AE (50 mg/day (n = 3)): 1 (33) Number (%) of participants
- Other serious AEs (50 mg/day (n = 3)): 1 (33) Number (%) of participants
- Treatment-related AE (50 mg/day (n = 3)): 1 (33) Number (%) of participants
- Withdrawn from treatment due to AE (50 mg/day (n = 3)): 0 Number (%) of participants
- AE: Cough (100 mg/day (n = 4)): 0 Number (%) of participants
- AE: Decreased appetite (100 mg/day (n = 4)): 0 Number (%) of participants
- AE: Diarrhea (100 mg/day (n = 4)): 0 Number (%) of participants
- AE: Edema peripheral (100 mg/day (n = 4)): 1 (25) Number (%) of participants
- AE: Fatigue (100 mg/day (n = 4)): 3 (75) Number (%) of participants
- AE: Nausea (100 mg/day (n = 4)): 0 Number (%) of participants
- AE: Pyrexia (100 mg/day (n = 4)): 1 (25) Number (%) of participants
- AE: Vomiting (100 mg/day (n = 4)): 0 Number (%) of participants
- Any AE (100 mg/day (n = 4)): 4 (100) Number (%) of participants
- Deaths (100 mg/day (n = 4)): 1 (25) Number (%) of participants
- Grade 3-5 AE (100 mg/day (n = 4)): 2 (50) Number (%) of participants
- Other serious AEs (100 mg/day (n = 4)): 2 (50) Number (%) of participants
- Treatment-related AE (100 mg/day (n = 4)): 2 (50) Number (%) of participants
- Withdrawn from treatment due to AE (100 mg/day (n = 4)): 1 (25) Number (%) of participants
- AE: Cough (150 mg/day (n = 3)): 1 (33) Number (%) of participants
- AE: Decreased appetite (150 mg/day (n = 3)): 1 (33) Number (%) of participants
- AE: Diarrhea (150 mg/day (n = 3)): 1 (33) Number (%) of participants
- AE: Edema peripheral (150 mg/day (n = 3)): 1 (33) Number (%) of participants
- AE: Fatigue (150 mg/day (n = 3)): 2 (67) Number (%) of participants
- AE: Nausea (150 mg/day (n = 3)): 0 Number (%) of participants
- AE: Pyrexia (150 mg/day (n = 3)): 1 (33) Number (%) of participants
- AE: Vomiting (150 mg/day (n = 3)): 0 Number (%) of participants
- Any AE (150 mg/day (n = 3)): 3 (100) Number (%) of participants
- Deaths (150 mg/day (n = 3)): 0 Number (%) of participants
- Grade 3-5 AE (150 mg/day (n = 3)): 1 (33) Number (%) of participants
- Other serious AEs (150 mg/day (n = 3)): 1 (33) Number (%) of participants
- Treatment-related AE (150 mg/day (n = 3)): 3 (100) Number (%) of participants
- Withdrawn from treatment due to AE (150 mg/day (n = 3)): 0 Number (%) of participants
- AE: Cough (250 mg/day (n = 4)): 1 (25) Number (%) of participants
- AE: Decreased appetite (250 mg/day (n = 4)): 2 (50) Number (%) of participants
- AE: Diarrhea (250 mg/day (n = 4)): 2 (50) Number (%) of participants
- AE: Edema peripheral (250 mg/day (n = 4)): 2 (50) Number (%) of participants
- AE: Fatigue (250 mg/day (n = 4)): 3 (75) Number (%) of participants
- AE: Nausea (250 mg/day (n = 4)): 3 (75) Number (%) of participants
- AE: Pyrexia (250 mg/day (n = 4)): 0 Number (%) of participants
- AE: Vomiting (250 mg/day (n = 4)): 3 (75) Number (%) of participants
- Any AE (250 mg/day (n = 4)): 4 (100) Number (%) of participants
- Deaths (250 mg/day (n = 4)): 1 (25) Number (%) of participants
- Grade 3-5 AE (250 mg/day (n = 4)): 1 (25) Number (%) of participants
- Other serious AEs (250 mg/day (n = 4)): 1 (25) Number (%) of participants
- Treatment-related AE (250 mg/day (n = 4)): 4 (100) Number (%) of participants
- Withdrawn from treatment due to AE (250 mg/day (n = 4)): 0 Number (%) of participants
- AE: Cough (350 mg/day (n = 4)): 1 (25) Number (%) of participants
- AE: Decreased appetite (350 mg/day (n = 4)): 2 (50) Number (%) of participants
- AE: Diarrhea (350 mg/day (n = 4)): 1 (25) Number (%) of participants
- AE: Edema peripheral (350 mg/day (n = 4)): 0 Number (%) of participants
- AE: Fatigue (350 mg/day (n = 4)): 2 (50) Number (%) of participants
- AE: Nausea (350 mg/day (n = 4)): 2 (50) Number (%) of participants
- AE: Pyrexia (350 mg/day (n = 4)): 1 (25) Number (%) of participants
- AE: Vomiting (350 mg/day (n = 4)): 1 (25) Number (%) of participants
- Any AE (350 mg/day (n = 4)): 4 (100) Number (%) of participants
- Deaths (350 mg/day (n = 4)): 0 Number (%) of participants
- Grade 3-5 AE (350 mg/day (n = 4)): 2 (50) Number (%) of participants
- Other serious AEs (350 mg/day (n = 4)): 1 (25) Number (%) of participants
- Treatment-related AE (350 mg/day (n = 4)): 3 (75) Number (%) of participants
- Withdrawn from treatment due to AE (350 mg/day (n = 4)): 1 (25) Number (%) of participants
- AE: Cough (500 mg/day (n = 6)): 1 (17) Number (%) of participants
- AE: Decreased appetite (500 mg/day (n = 6)): 2 (33) Number (%) of participants
- AE: Diarrhea (500 mg/day (n = 6)): 2 (33) Number (%) of participants
- AE: Edema peripheral (500 mg/day (n = 6)): 0 Number (%) of participants
- AE: Fatigue (500 mg/day (n = 6)): 2 (33) Number (%) of participants
- AE: Nausea (500 mg/day (n = 6)): 5 (83) Number (%) of participants
- AE: Pyrexia (500 mg/day (n = 6)): 2 (33) Number (%) of participants
- AE: Vomiting (500 mg/day (n = 6)): 5 (83) Number (%) of participants
- Any AE (500 mg/day (n = 6)): 6 (100) Number (%) of participants
- Deaths (500 mg/day (n = 6)): 0 Number (%) of participants
- Grade 3-5 AE (500 mg/day (n = 6)): 1 (17) Number (%) of participants
- Other serious AEs (500 mg/day (n = 6)): 1 (17) Number (%) of participants
- Treatment-related AE (500 mg/day (n = 6)): 5 (83) Number (%) of participants
- Withdrawn from treatment due to AE (500 mg/day (n = 6)): 2 (33) Number (%) of participants
- participants reporting a DLT (500 mg/day treatment group): 1 participants
- AE: Cough (700 mg/day (n = 5)): 0 Number (%) of participants
- AE: Decreased appetite (700 mg/day (n = 5)): 2 (40) Number (%) of participants
- AE: Diarrhea (700 mg/day (n = 5)): 1 (20) Number (%) of participants
- AE: Edema peripheral (700 mg/day (n = 5)): 1 (20) Number (%) of participants
- AE: Fatigue (700 mg/day (n = 5)): 4 (80) Number (%) of participants
- AE: Nausea (700 mg/day (n = 5)): 5 (100) Number (%) of participants
- AE: Pyrexia (700 mg/day (n = 5)): 0 Number (%) of participants
- AE: Vomiting (700 mg/day (n = 5)): 3 (60) Number (%) of participants
- Any AE (700 mg/day (n = 5)): 5 (100) Number (%) of participants
- Deaths (700 mg/day (n = 5)): 1 (20) Number (%) of participants
- Grade 3-5 AE (700 mg/day (n = 5)): 4 (80) Number (%) of participants
- Other serious AEs (700 mg/day (n = 5)): 0 Number (%) of participants
- Treatment-related AE (700 mg/day (n = 5)): 5 (100) Number (%) of participants
- Withdrawn from treatment due to AE (700 mg/day (n = 5)): 2 (40) Number (%) of participants
- participants reporting a DLT (700 mg/day treatment group): 2 participants
- deaths considered by investigators related to ESK-440 (4 deaths during study): None
- AE cough (Overall (N = 32)): 16%
- AE decreased appetite (Overall (N = 32)): 28%
- AE diarrhea (Overall (N = 32)): 25%
- AE fatigue (Overall (N = 32)): 53%
- AE nausea (Overall (N = 32)): 53%
- AE peripheral edema (Overall (N = 32)): 16%
- AE pyrexia (Overall (N = 32)): 19%
- AE vomiting (Overall (N = 32)): 38%
- AE: Cough (Overall (N = 32)): 5 (16) Number (%) of participants
- AE: Decreased appetite (Overall (N = 32)): 9 (28) Number (%) of participants
- AE: Diarrhea (Overall (N = 32)): 8 (25) Number (%) of participants
- AE: Edema peripheral (Overall (N = 32)): 5 (16) Number (%) of participants
- AE: Fatigue (Overall (N = 32)): 17 (53) Number (%) of participants
- AE: Nausea (Overall (N = 32)): 17 (53) Number (%) of participants
- AE: Pyrexia (Overall (N = 32)): 6 (19) Number (%) of participants
- AE: Vomiting (Overall (N = 32)): 12 (38) Number (%) of participants
- Any AE (Overall (N = 32)): 31 (97) Number (%) of participants
- Deaths (Overall (N = 32)): 4 (13) Number (%) of participants
- Grade 3-5 AE (Overall (N = 32)): 15 (47) Number (%) of participants
- Other serious AEs (Overall (N = 32)): 9 (28) Number (%) of participants
- Withdrawn from treatment due to AE (Overall (N = 32)): 7 (22) Number (%) of participants
- at least 1 AE (Overall (N = 32)): 97%
- deaths reported during the study (Overall (N = 32)): 4
- grade 3+ AEs (Overall (N = 32)): 47%
- withdrew from treatment due to AEs (Overall (N = 32)): 22%
- nature of the DLT (all 3 cases, considered related to ESK-440): grade 3 nausea
- participants reporting a DLT (all dose groups): Three
- changes in vital signs, ECG findings, physical exam findings, pulmonary function tests (during the study): no clinically significant changes
- decline in ECOG performance status (from baseline): 13 participants
- QTcF value meeting protocol-defined DLT criterion (>500 msec) (in vivo): No patient
- no change from baseline in ECOG performance status (in vivo): Nineteen
- SAEs considered related to ESK-440 (of SAEs in nine participants, nausea): 1
- maximum tolerated dose (MTD) (oral, 28-day cycle, DLT in cycle 1): 500 mg/day
